Series [1] can be described thus: Stability of the compound in solid state at 37 degC after 24 hrs. It is filed as physicochemical. In a few lines:
(§1)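 Aqueous solubility was measured across pH 1.5–8.2 at room temperature. Solution stability under acidic and neutral conditions, and solid-state stability, were followed for at least 24 h at 37 °C.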

Series [2] concerns the target T1, Alkaline phosphatase, placental type (Homo sapiens, UniProt P05187). Description: Prodrug activation assessed as human placental alkaline phosphatase mediated BMS-626529 formation. Conditions: isolated protein.
The nature of series [3]: Prodrug activation in Sprague-Dawley rat plasma assessed as BMS-626529 formation at 200 mg/kg, po after 3 hrs. It is filed as organism-based. Conditions: in vivo. Put shortly: (§2)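 Rats were dosed orally with parent (solution in PEG-400/EtOH/0.1 N NaOH at ≤25 mg/kg; suspension at 200 mg/kg) or with prodrug as an aqueous solution. Plasma AUC of the parent drug was compared between the two.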

The nature of series [4]: Stability of the compound under acidic condition at 37 degC after 24 hrs. The series is classed as physicochemical. In a few lines:
as §1

Series [5] is described as follows: Prodrug activation in beagle dog plasma assessed as BMS-626529 formation 125 mg/kg, po bid. It is filed as organism-based, Canis lupus familiaris. The conditions noted are these: in vivo.
Series [6] is described as follows: Prodrug activation in beagle dog plasma assessed as BMS-626529 formation 46 mg/kg, po bid. It is filed as organism-based, Canis lupus familiaris. Conditions: in vivo.
Series [7] in a line: Stability of the compound under neutral condition at 37 degC after 24 hrs. The series is classed as physicochemical. In a few lines:
as §1

In a further series the test system is Homo sapiens. The series is described as follows: Prodrug activation in normal healthy human assessed as BMS-626529 formation at 100 to 1000 mg dosed as standard capsule formulation. The conditions noted are these: in vivo, po. It is filed as organism-based. In a few lines:
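Single ascending dose phase 1 trial in normal healthy volunteers: prodrug given as a standard capsule at 100, 200, 400, 600, 800 and 1000 mg. Plasma exposure of the parent drug was measured.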

Series [8] in a line: Aqueous solubility of the compound at pH 1.5 to 8.2. It is filed as physicochemical. Conditions: buffer. In a few lines:
as §1

The target of series [9] is T1, Alkaline phosphatase, placental type. The series is described as follows: Prodrug activation in human hepatocytes assessed as BMS-626529 formation. The series is classed as cell-based.
Another series deals with Canis familiaris. The series is described as follows: Toxicity in beagle dog assessed as rapid emesis at 250 mg/kg, po qd. The series is classed as organism-based, Canis lupus familiaris. Conditions: in vivo.
A short description of series [10]: Prodrug activation in Sprague-Dawley rat plasma assessed as BMS-626529 formation at <= 25 mg/kg, po after 3 hrs. The series is classed as organism-based. Conditions: in vivo. Put shortly:
as §2

The target of series [11] is Envelope glycoprotein gp160 (Human immunodeficiency virus 1, UniProt Q6QLK5). The series is described as follows: Inhibition of [3H]BMS-488043 binding to HIV-1 JRFL gp120 after 1 hr by scintillation counting method.
Series [12] is described as follows: AUC in cynomolgus monkey at 5 mg/kg, po administered via gavage. The conditions noted are these: in vivo. It is filed as ADME, organism-based, Macaca fascicularis. In a few lines: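 Crossover study in three male cynomolgus monkeys (10 ± 0.8 kg) with a one-week washout between routes; dosed in PEG-400/ethanol (90/10) with pH adjusted by 0.1 N NaOH. After an overnight fast, 5 mg/kg was given by oral gavage. Serial blood was drawn before dosing and at 15–1440 min.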

Series [13] concerns Human immunodeficiency virus 1. Description: Antiviral activity against HIV1 infected in patients assessed as reduction in maxmum viral RNA by measuring log10 viral copies at 800 mg, bid measured at day 8. The series is classed as functional.
The nature of series [14]: Protein binding in human plasma. Conditions: read-out: PPB (converted). The series is classed as ADME, cell-free.
For series [15], the system named is Human immunodeficiency virus 1. Description: Antiviral activity against ENV pseudotyped CCR5-tropic HIV1 […] infected in human HeLa67 cells after 3 days by luciferase reporter gene assay. It is filed as functional, organism-based. Conditions: Human immunodeficiency virus 1, HeLa67, 72 h. In a few lines:
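Single-cycle infection with env-deleted, luciferase-reporter HIV-1 pseudotyped with the JRFL (CCR5) envelope, supplied by transfection; viral titers normalized by luminescence without compound. HeLa 67 cells were infected in the presence of compounds given as 3-fold serial dilutions made from 30 mM DMSO stocks.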

Another series concerns MT2. Description: Cytotoxicity against human MT2 cells assessed as decrease in cell viability after 3 days […]. The series is classed as functional. Conditions: MT2, 72 h.
The test system of series [16] is Human immunodeficiency virus 1. Description: Antiviral activity against HIV1 infected in patients assessed as reduction in maxmum viral RNA by measuring log10 viral copies at 1800 mg, bid measured at day 8. The series is classed as functional.
Series [17] addresses Envelope glycoprotein gp160 (Human immunodeficiency virus 1) (UniProt Q6QLK5). Description: Binding affinity to HIV-1 JRFL gp120 assessed as half life for dissociation.
Series [18] deals with Human immunodeficiency virus 1. Description: Antiviral activity against HIV1 infected in patients assessed as reduction in plasma viral load by measuring log10 viral copies at 800 mg, bid measured at day 8 (reference value: 0.02 log10 copies/ml). It is filed as functional.
A short description of series [19]: AUC in beagle dog at 5 mg/kg, po. Conditions: in vivo. It is filed as ADME, organism-based, Canis lupus familiaris. In a few lines:
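Crossover study in three male beagle dogs (12 ± 0.4 kg) with a one-week washout between routes; dosed in PEG-400/ethanol (90/10) with pH adjusted by 0.1 N NaOH. After an overnight fast, 5 mg/kg was given by oral gavage. Serial blood was drawn before dosing and at 15–1440 min.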

Series [20] is described as follows: AUC in Sprague-Dawley rat at 5 mg/kg, po after 24 hrs. Conditions: in vivo. It is filed as ADME, organism-based. Set-up: time < 24 hr, dose 5 mg/kg, route oral. In a few lines: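 Male Sprague-Dawley rats (300−350 g) with jugular vein and/or bile duct cannulas, n = 3 per route; dosed as a solution in PEG-400/ethanol (90/10). The iv dose was 1 mg/kg given as a 0.5 min bolus, with jugular blood sampled from 2 to 1440 min. The po dose was 5 mg/kg after an overnight fast, sampled from 15 to 1440 min. Plasma was taken from EDTA blood.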

In series [21] the test system is Human immunodeficiency virus 1. The series is described as follows: Antiviral activity against HIV1 infected in patients assessed as reduction in plasma viral load by measuring log10 viral copies at 1800 mg, bid measured at day 8. It is filed as functional.
Series [22] in a line: Half life in human liver microsomes. It is filed as ADME, microsome. (In general: Liver microsomes are vesicles of endoplasmic reticulum, rich in cytochrome P450 enzymes.)
Series [23] relates to Human immunodeficiency virus 1. Description: Selectivity ratio of EC50 for ENV pseudotyped CCR5-tropic HIV1 […] in presence of 40%human serum to EC50 for ENV pseudotyped CCR5-tropic HIV1 […] in absence of 40%human serum. The series is classed as functional. In a few lines: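 Single-cycle assay: env-deleted HIV-1 firefly-luciferase reporter virus pseudotyped by transfection with the JRFL (CCR5-tropic) envelope; HeLa 67 cells infected with compound (DMSO stocks, 3-fold serial dilutions). Luciferase read 3 days post-infection.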

T1 sequence (P05187 whole entry): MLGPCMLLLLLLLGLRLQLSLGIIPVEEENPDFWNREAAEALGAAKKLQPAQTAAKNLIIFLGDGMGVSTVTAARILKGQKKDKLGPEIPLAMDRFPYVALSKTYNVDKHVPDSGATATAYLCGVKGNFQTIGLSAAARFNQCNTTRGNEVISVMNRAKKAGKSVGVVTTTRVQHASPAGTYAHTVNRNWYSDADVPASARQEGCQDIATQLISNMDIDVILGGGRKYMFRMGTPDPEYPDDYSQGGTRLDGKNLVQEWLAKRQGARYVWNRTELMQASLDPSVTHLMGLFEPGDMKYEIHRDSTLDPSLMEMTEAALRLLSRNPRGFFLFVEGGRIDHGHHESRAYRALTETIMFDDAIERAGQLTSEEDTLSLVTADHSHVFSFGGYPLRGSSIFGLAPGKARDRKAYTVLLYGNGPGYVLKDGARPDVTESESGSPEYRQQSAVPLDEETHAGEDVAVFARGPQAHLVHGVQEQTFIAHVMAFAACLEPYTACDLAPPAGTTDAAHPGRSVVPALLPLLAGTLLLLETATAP
Envelope glycoprotein gp160 (Human immunodeficiency virus 1), sequence (Q6QLK5 1-814): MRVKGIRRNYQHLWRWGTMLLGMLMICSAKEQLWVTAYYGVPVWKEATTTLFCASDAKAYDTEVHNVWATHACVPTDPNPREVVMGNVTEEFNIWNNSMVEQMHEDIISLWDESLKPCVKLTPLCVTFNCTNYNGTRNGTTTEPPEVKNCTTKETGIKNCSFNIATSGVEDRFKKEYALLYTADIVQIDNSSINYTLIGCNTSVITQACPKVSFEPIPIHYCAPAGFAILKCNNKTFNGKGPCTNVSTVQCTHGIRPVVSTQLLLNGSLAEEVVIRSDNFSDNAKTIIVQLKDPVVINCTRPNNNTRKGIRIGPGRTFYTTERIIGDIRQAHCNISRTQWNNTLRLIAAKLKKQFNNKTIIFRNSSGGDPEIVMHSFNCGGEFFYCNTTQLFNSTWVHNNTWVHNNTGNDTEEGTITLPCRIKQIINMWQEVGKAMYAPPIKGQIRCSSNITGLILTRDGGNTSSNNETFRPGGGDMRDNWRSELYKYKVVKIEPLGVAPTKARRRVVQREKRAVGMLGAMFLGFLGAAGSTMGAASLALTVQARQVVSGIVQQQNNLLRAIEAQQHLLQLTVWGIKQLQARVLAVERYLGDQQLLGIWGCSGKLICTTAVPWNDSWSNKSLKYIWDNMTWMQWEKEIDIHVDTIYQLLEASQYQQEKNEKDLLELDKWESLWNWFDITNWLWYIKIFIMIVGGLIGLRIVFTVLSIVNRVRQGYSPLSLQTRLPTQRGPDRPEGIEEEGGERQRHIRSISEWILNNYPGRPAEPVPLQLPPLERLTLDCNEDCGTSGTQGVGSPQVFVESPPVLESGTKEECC
Envelope glycoprotein gp160, sequence (Q6QLK5 whole entry): as the sequence (Q6QLK5 1-814) above

In the case of `COc1cnc(-n2cnc(C)n2)c2c1c(C(=O)C(=O)N1CCN(C(=O)c3ccccc3)CC1)cn2COP(=O)(O)O.NC(CO)(CO)CO` [FOSTEMSAVIR TROMETHAMINE], the Stability entry in series [1], in series [4] and in [7] was “Stable” each time. For the same molecule, the Drug metabolism result in [2] was “Metabolite_Detected”; in [3], “Metabolite_Detected”; in series [5], “Metabolite_Detected”; in series [6], “Metabolite_Detected”; in the series with Homo sapiens it was “Dose-dependent effect”; in series [9], “Metabolite_Detected”. Further, in series [10], the Drug metabolism result is listed as “Metabolite_Detected”. For the same molecule, the solubility in [8] is above 11 mg/mL. In addition, in the series with Canis familiaris, the Activity result is “Toxic”.

`COc1ncc(OC)c2c(C(=O)C(=O)N3CCN(C(=O)c4ccccc4)CC3)c[nH]c12` registered a Kd in [11] of 19 nM. Besides, the AUC amounted to 28 µM·h in [12] and 43 µM·h in [19]. Moreover, the “log(activity)” value is 1.5 /ml in series [13], 1.32 /ml in series [16], 0.72 /ml in [18] and 0.96 /ml in [21]. For the same molecule, in series [14], the fraction unbound is 0.05. The molecule further had an EC50 in series [15] of 0.88 nM. In the series on MT2, the CC50 is above 300000 nM. For the same molecule, the T1/2 in [17] stood at 43 min. Besides, in series [20], the AUC at 24 h turned out to be 15 µM·h. Also, the half-life in series [22] is above 100 min. In series [23], the “Ratio EC50” value is recorded as 1.9 - 3.7.

Usually solubility stands for how much of the substance goes into solution per volume. By Kd is commonly meant the concentration at which binding is half-saturated. What is called AUC is the area under the concentration-time curve, a measure of exposure. Broadly, the EC50 is the concentration needed to bring the measured effect to its halfway point. The CC50 is the concentration giving 50% cytotoxicity. As usually defined, the half-life is how long it takes for the measured level to halve.

These data come from ChEMBL document CHEMBL4130629 (J Med Chem, 2018).
